Experiments:
[1] = species: Bos taurus; experiment: Relative potency of compound to that of theophylline against phosphodiesterase from bovine heart
Method in brief: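 Klee-method assay of commercial bovine heart phosphodiesterase with 1 μM cyclic-AMP; some inhibitors were dissolved in 95% ethanol (2.5% final). I50 came from V0/V versus concentration plots (V0/V = 2), using five concentrations and at least three repeats. Each value is expressed relative to the I50 of a theophylline control (= 1.0) run with or without ethanol to match.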

[2] = Inhibitory activity against phosphodiesterase using 1 uM cyclic-AMP as substrate in bovine heart; parameters: species or system Bos taurus; settings: read-out: I50
Method in brief: (§1)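 Commercial bovine heart phosphodiesterase assayed by the Klee method with 1 μM cyclic-AMP substrate. Poorly soluble inhibitors were predissolved in 95% ethanol, giving 2.5% ethanol final. I50 was taken from a plot of V0/V against inhibitor concentration as the concentration where V0/V = 2. Five concentrations spanning 25–75% inhibition were used, and each I50 was repeated at least three times; ± standard error.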

[3] = species: Bos taurus; experiment: Inhibition of bovine heart phosphodiesterase at 3000 uM using 1 uM cyclic-AMP
Method in brief: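 Commercial bovine heart cyclic-AMP phosphodiesterase assayed by the Klee method with 1 μM cyclic-AMP substrate. Poorly soluble compounds were dissolved in 95% ethanol (2.5% final) before dilution with buffer. Activity is read as percent inhibition at a single inhibitor concentration.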

[4] = species: Bos taurus; experiment: Inhibition of bovine heart phosphodiesterase at 2000 uM using 1 uM cyclic-AMP
Method in brief: (§2)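 Percent inhibition of commercial bovine heart phosphodiesterase at the single stated inhibitor concentration, measured by the Klee method with 1 μM cyclic-AMP substrate. Some compounds were dissolved in 95% ethanol, giving 2.5% final ethanol, before dilution with buffer.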

[5] = species: Bos taurus; experiment: Inhibition of bovine heart phosphodiesterase using 1 uM cyclic-AMP; method in brief: as §1
[6] = species: Bos taurus; experiment: Inhibition of bovine heart phosphodiesterase at 1000 uM using 1 uM cyclic-AMP; method in brief: as §2
[7] = Inhibition of bovine heart phosphodiesterase using 1 uM cyclic-AMP (Insoluble); parameters: species or system Bos taurus; method in brief: as §1
[8] = species: Bos taurus; experiment: Inhibition of bovine heart phosphodiesterase at 1500 uM using 1 uM cyclic-AMP; method in brief: as §2
[9] = Inhibition of bovine heart phosphodiesterase using 1 uM cyclic-AMP with ethanol; parameters: species or system Bos taurus; settings: read-out: I50
Method in brief: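 Commercial bovine heart PDE, assayed by the Klee method with 1 μM cyclic-AMP substrate. Inhibitors were dissolved in 95% ethanol and diluted with buffer to 2.5% ethanol final. V0/V was plotted against inhibitor concentration, and I50 was taken where V0/V = 2. Five inhibitor concentrations spanning 25-75% inhibition were used, each I50 was run at least three times, and values are expressed relative to an ethanol-containing theophylline control (= 1.0) ± standard error.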

SMILES	Relative potency [1]	IC50 [2] [µM]	also measured
CCC1C(=O)N2CCSC2=[N+](CC2CC2)C1=O (centres undefined)	0.2	1390	–
Cn1c(=O)c2[nH]cnc2n(C)c1=O	1	–	–
O=C1CC(=O)[N+](CC2CC2)=C2SCCN12	0.1	2050	–
CCC1C(=O)N2C=CSC2=[N+](CC(C)C)C1=O (centres undefined)	0.6	498	–
CC1C(=O)N2CCSC2=[N+](CC2CC2)C1=O (centres undefined)	0.2	1260	–
CCC1C(=O)N(CC)c2scc[n+]2C1=O (centres undefined)	0.3	858	–
CCC1C(=O)N2C=CSC2=[N+](Cc2ccccc2)C1=O (centres undefined)	0.9	430	–
CCC1C(=O)N2C=CC=CC2=[N+](CC2CCCCC2)C1=O (centres undefined)	2	210	–
CCC1C(=O)N2C=CSC2=[N+](Cc2ccc3c(c2)OCO3)C1=O (centres undefined)	1.6	261	–
CCC1C(=O)N2C=CN(C)C2=[N+](CC)C1=O (centres undefined)	–	–	inhibition [3]: < 30%
CC[N+]1=C2SC=CN2C(=O)C(Cc2ccccc2)C1=O (centres undefined)	2.5	168	–
CCC1C(=O)N=C2N=CC=CN2C1=O (centres undefined)	–	–	inhibition [4]: 22%
C[N+]1=C2SC=NN2C(=O)CC1=O	0.4	1100	–
CC[N+]1=C2SC=CN2C(=O)CC1=O	0.3	988	–
CC1C(=O)N2C=CSC2=[N+](CC2CC2)C1=O (centres undefined)	0.9	319	–
CCC1C(=O)N2CCSC2=[N+](CC)C1=O (centres undefined)	–	–	inhibition [5]: 38%
CCCC1C(=O)N2N=CN(C)C2=[N+](C)C1=O (centres undefined)	0.2	1710	–
CC[N+]1=C2SC=CN2C(=O)C(C)C1=O (centres undefined)	0.3	951	–
CC[N+]1=C2SC=NN2C(=O)C(Cc2ccccc2)C1=O (centres undefined)	7.9	52	–
CC[N+]1=C2SC=NN2C(=O)CC1=O	0.5	774	–
CCC1C(=O)N2C=CSC2=[N+](c2ccccc2)C1=O (centres undefined)	–	–	inhibition [6]: < 40%
CCC1C(=O)N2N=CSC2=[N+](CC)C1=O (centres undefined)	0.7	555	–
CCC1C(=O)N2C=Cc3ccccc3C2=[N+](CC)C1=O (centres undefined)	3.2	127	–
CN1C=NN2C(=O)CC(=O)[N+](C)=C12	–	–	inhibition [4]: < 30%

SMILES	Relative potency [1]	IC50 [2] [µM]	also measured
CC1C(=O)N2N=CN(C)C2=[N+](C)C1=O (centres undefined)	–	–	inhibition [4]: < 30%
CCC1C(=O)N=C2SC=CN2C1=O (centres undefined)	–	–	I50 [7]: Insoluble
CC1C(=O)N2N=CSC2=[N+](Cc2ccccc2)C1=O (centres undefined)	2.2	191	–
CCC1C(=O)N(C)C2SC=CN2C1=O (centres undefined)	–	–	inhibition [6]: < 40%
CCC1C(=O)N2C=CSC2=[N+](Cc2ccc(-c3ccccc3)cc2)C1=O (centres undefined)	31.7	13	–
CCC1C(=O)N2C=CSC2=[N+](Cc2cc(OC)cc(OC)c2)C1=O (centres undefined)	1.3	323	–
COc1ccc(C[N+]2=C3SC=CN3C(=O)C(C)C2=O)cc1 (centres undefined)	0.7	532	–
CC1C(=O)N(C)C2SC=CN2C1=O (centres undefined)	–	–	inhibition [6]: < 40%
CC1C(=O)N2C=CSC2=[N+](c2ccccc2)C1=O (centres undefined)	–	–	inhibition [6]: < 40%
O=C1CC(=O)[N+](c2ccccc2)=C2SC=CN12	–	–	inhibition [6]: < 40%
CCC1C(=O)N2CCSC2=[N+](CC(C)C)C1=O (centres undefined)	–	–	inhibition [8]: 39%
CC[N+]1=C2N(C)C=CN2C(=O)C(C)C1=O (centres undefined)	–	–	inhibition [3]: < 30%
O=C1CC(=O)[N+](CC2CC2)=C2SC=CN12	0.6	495	–
Cn1c(=O)c2nc[nH]c2n(C)c1=O [THEOPHYLLINE]	–	286	IC50 [9]: 412 µM
O=C1CC(=O)[n+]2ccsc2N1Cc1cccc(Cl)c1	1.3	308	–
CCC1C(=O)N2C=CC=NC2=[N+](C)C1=O (centres undefined)	0.2	1670	–
C[N+]1=C2SC=CN2C(=O)CC1=O	–	–	inhibition [6]: < 40%
CCC1C(=O)N2C=CSC2=[N+](CC2CC2)C1=O (centres undefined)	0.7	396	–
CC[N+]1=C2SC=NN2C(=O)C(C)C1=O (centres undefined)	0.4	1160	–
CCC1C(=O)N=C2SC=NN2C1=O (centres undefined)	–	–	I50 [7]: Insoluble
CCC1C(=O)N2C=CSC2=[N+](Cc2ccc(Cl)cc2)C1=O (centres undefined)	2.2	191	–
CCC1C(=O)N2C=CSC2=[N+](Cc2cccc(Cl)c2)C1=O (centres undefined)	2	208	–
CCC1C(=O)N2N=CN(C)C2=[N+](C)C1=O (centres undefined)	–	–	inhibition [4]: < 30%
CCC1C(=O)N2C=CSC2=[N+](Cc2ccccc2Cl)C1=O (centres undefined)	1.4	305	–

— ChEMBL document CHEMBL1121738, “Mesoionic purinone analogues as inhibitors of cyclic-AMP phosphodiesterase: a comparison of several ring systems” (J Med Chem, 1981)
